Laboratory results as given in ChEMBL document CHEMBL1138780, “Synthesis and conformational analysis of a non-amidine factor Xa inhibitor that incorporates 5-methyl-4,5,6,7-tetrahydrothiazolo[5,4-c]pyridine as S4 binding element” (J Med Chem, 2004).

Tests used:
Prothrombin = Prothrombin (Homo sapiens, UniProt P00734); experiment: Concentration required to inhibit thrombin activity by 50%
Rattus norvegicus = species on record: Rattus norvegicus; experiment: Anticoagulant activity in vitro was evaluated by prolongation rate of prothrombin time; assay type: functional
[1] = Anticoagulant activity in vitro was evaluated with plasma clotting time doubling concentration for prothrombin time; assay type: functional, Homo sapiens
Coagulation factor X = Coagulation factor X (Homo sapiens, UniProt P00742); experiment: Inhibitory concentration against Coagulation factor X
Sequence of Coagulation factor X (P00742 41-179 limits assumed): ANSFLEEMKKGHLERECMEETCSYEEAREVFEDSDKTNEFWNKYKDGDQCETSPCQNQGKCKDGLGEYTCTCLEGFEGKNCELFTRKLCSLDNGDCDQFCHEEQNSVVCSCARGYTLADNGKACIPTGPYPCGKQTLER
Sequence of Coagulation factor X (P00742 235-488 limits assumed): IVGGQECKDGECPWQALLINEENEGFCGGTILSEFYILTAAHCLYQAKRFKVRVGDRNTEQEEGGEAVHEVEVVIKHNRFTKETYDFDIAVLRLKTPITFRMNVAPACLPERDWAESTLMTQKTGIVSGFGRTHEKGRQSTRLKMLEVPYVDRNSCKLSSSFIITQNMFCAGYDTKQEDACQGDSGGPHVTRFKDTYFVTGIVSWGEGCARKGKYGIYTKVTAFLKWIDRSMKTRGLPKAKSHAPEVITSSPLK

[2] = target: Coagulation factor X (Rattus norvegicus) (UniProt Q63207); experiment: Ex-vivo inhibitory activity against factor Xa of rat blood after 3h of peroral administration of 30 mg/kg; assay type: organism-based; parameters: dose 30 mg/kg; conditions: at 30 mg/kg
Sequence of Coagulation factor X (Rattus norvegicus) (Q63207 41-180 limits assumed): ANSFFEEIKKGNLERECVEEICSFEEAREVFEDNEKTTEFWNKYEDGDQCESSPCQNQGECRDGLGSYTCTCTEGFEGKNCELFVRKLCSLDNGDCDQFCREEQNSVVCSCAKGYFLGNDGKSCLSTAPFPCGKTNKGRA
Sequence of Coagulation factor X (Rattus norvegicus) (Q63207 232-482 limits assumed): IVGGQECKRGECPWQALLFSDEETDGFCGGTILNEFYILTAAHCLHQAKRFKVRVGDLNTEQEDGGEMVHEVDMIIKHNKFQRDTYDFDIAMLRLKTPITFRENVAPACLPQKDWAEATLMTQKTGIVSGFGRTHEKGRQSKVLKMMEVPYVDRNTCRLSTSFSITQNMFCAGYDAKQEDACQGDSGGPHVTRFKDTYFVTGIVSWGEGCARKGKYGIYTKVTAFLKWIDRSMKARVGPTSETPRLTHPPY
Summary of the method: (§1)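 Fasted male Wistar rats received compound orally by stomach tube in 0.5% methylcellulose; controls got vehicle. Under halothane anesthesia, citrated blood was drawn at the stated time and platelet-poor plasma prepared. Plasma anti-fXa activity was measured chromogenically in Tris/NaCl/BSA buffer, pH 7.4, as 1 − sample OD/min ÷ control OD/min.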

[3] = target: Coagulation factor X (Rattus norvegicus) (UniProt Q63207); experiment: Ex-vivo inhibitory activity against factor Xa of rat blood after 1 hr of peroral administration of 30 mg/kg; assay type: organism-based; parameters: dose 30 mg/kg; conditions: at 30 mg/kg; summary of the method: as §1
[4] = target: Coagulation factor X (Rattus norvegicus) (UniProt Q63207); experiment: Ex-vivo inhibitory activity against factor Xa of rat blood after 6 hr of peroral administration of 30 mg/kg; assay type: organism-based; parameters: dose 30 mg/kg; conditions: at 30 mg/kg; summary of the method: as §1

| SMILES | Anticoagulant activity (Rattus norvegicus) [µM] | Anticoagulant activity [1] [µM] | IC50 (Coagulation factor X) [nM] | further results |
| --- | --- | --- | --- | --- |
| O=C(c1nc2c(s1)CNCC2)N1CCN(S(=O)(=O)c2ccc3cc(Cl)ccc3c2)CC1 | 16.1 | 11.2 |  | IC50 (Prothrombin): 2900 nM |
| CN1CCc2sc(C(=O)N3CCN(S(=O)(=O)c4ccc5cc(Cl)ccc5c4)CC3)nc2C1 |  |  | 210 |  |
| CN1CCc2[nH]c(C(=O)N3CCN(S(=O)(=O)c4ccc5cc(Cl)ccc5c4)CC3)cc2C1 |  |  | 320 |  |
| CCN1CCc2nc(C(=O)N3CCN(S(=O)(=O)c4ccc5cc(Cl)ccc5c4)CC3C(N)=O)sc2C1 (configuration not stated) | 14.6 | 7.2 | 110 |  |
| O=C(c1cc2c(s1)CCNC2)N1CCN(S(=O)(=O)c2ccc3cc(Cl)ccc3c2)CC1 |  |  | 270 |  |
| CN1CCc2sc(C(=O)N3CCN(S(=O)(=O)c4ccc5cc(Cl)ccc5c4)CC3)cc2C1 |  |  | 190 |  |
| O=C(c1cc2c([nH]1)CCNC2)N1CCN(S(=O)(=O)c2ccc3cc(Cl)ccc3c2)CC1 |  |  | 6200 |  |
| CN1CCc2nc(C(=O)N3CCN(S(=O)(=O)c4ccc5cc(Cl)ccc5c4)CC3)sc2C1 | 10 | 6 |  | IC50 (Prothrombin): 560 nM |
| CN1CCc2nc(C(=O)N3CCN(S(=O)(=O)c4ccc5cc(Cl)ccc5c4)CC3C(N)=O)sc2C1 (configuration not stated) | 14 | 4.4 |  | IC50 (Prothrombin): 1000 nM; inhibition [2]: 55.8%; inhibition [3]: 67.4%; inhibition [4]: 24.7% |
| NC(=O)C1CN(S(=O)(=O)c2ccc3cc(Cl)ccc3c2)CCN1C(=O)c1nc2c(s1)CNCC2 (configuration not stated) | 28.8 | 9.7 | 83 |  |
| CN1CCc2nc(C(=O)N3CCN(S(=O)(=O)c4ccc5cc(Cl)ccc5c4)CC3)ccc2C1 |  |  | 2200 |  |
| O=C(c1cc2c(s1)CNCC2)N1CCN(S(=O)(=O)c2ccc3cc(Cl)ccc3c2)CC1 |  |  | 160 |  |
| CN1CCc2cc(C(=O)N3CCN(S(=O)(=O)c4ccc5cc(Cl)ccc5c4)CC3)sc2C1 |  |  | 105 |  |
| CC(C)N1CCc2nc(C(=O)N3CCN(S(=O)(=O)c4ccc5cc(Cl)ccc5c4)CC3C(N)=O)sc2C1 (configuration not stated) | 17.5 | 6.6 | 80 |  |
| O=C(c1ccc2c(n1)CCNC2)N1CCN(S(=O)(=O)c2ccc3cc(Cl)ccc3c2)CC1 |  |  | 920 |  |
| CN1CCc2cc(C(=O)N3CCN(S(=O)(=O)c4ccc5cc(Cl)ccc5c4)CC3)oc2C1 |  |  | 550 |  |
| O=C(c1ccc2c(c1)CCNC2)N1CCN(S(=O)(=O)c2ccc3cc(Cl)ccc3c2)CC1 |  |  | 640 |  |
